Measured values of several laboratories.
Protocols differ between the studies behind these lines.
Target: Serine/threonine-protein kinase Nek2 (NEK2, Homo sapiens, UniProt P51955)
One construct used (P51955 1-445): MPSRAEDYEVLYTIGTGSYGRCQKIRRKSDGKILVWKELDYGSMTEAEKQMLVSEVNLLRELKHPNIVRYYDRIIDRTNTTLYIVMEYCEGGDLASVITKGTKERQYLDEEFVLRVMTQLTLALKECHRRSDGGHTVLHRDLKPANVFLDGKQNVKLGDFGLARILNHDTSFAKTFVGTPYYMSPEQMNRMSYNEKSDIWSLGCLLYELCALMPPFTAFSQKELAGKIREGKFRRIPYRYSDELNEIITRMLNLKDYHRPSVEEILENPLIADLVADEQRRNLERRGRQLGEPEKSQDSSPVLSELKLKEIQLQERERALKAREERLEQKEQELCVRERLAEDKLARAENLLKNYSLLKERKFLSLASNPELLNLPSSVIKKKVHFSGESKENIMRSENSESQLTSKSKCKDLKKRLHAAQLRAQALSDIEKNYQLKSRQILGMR

COc1cc(Nc2ncc(F)c(Nc3ccc4c(n3)NC(=O)C(C)(C)O4)n2)cc(OC)c1OC — inhibition (binding; competition with immobilised ligand; 10 µM): 83%
Cn1cncc1[C@](O)(COc1ccc(C#N)cc1-c1ccc(OC(F)(F)F)cc1)c1ccc(C#N)cc1 — remaining binding (cell-free assay; competition with immobilised ligand; 1 µM): 100%
Cc1nn(C)cc1-c1nc2c(N3CCN(Cc4ccc(Cl)cc4)CC3)c(Cl)cnc2[nH]1 — remaining binding (binding; competition with immobilised ligand; 1 µM): 100%
Cn1cc(-c2cc(F)cc(N3CCn4c(cc5c4CCCC5)C3=O)c2CO)cc(Nc2ccc(N3CCN(C4COC4)CC3)cn2)c1=O — inhibition (enzyme activity; inhibitor; 0.1 µM): 10%
CC(C)(C)c1cc(C=C(C#N)C#N)cc(Br)c1O — remaining activity (enzyme activity; inhibitor; 0.5 µM): 96%
Cn1cc(-c2cccc(N3CCc4c(sc5c4CC(C)(C)C5)C3=O)c2CO)cc(Nc2ccncn2)c1=O — inhibition (enzyme activity; inhibitor; 1 µM): 4%
Nc1ncc(-c2nc(N3CCOCC3)nc(N3CCOCC3)n2)c(C(F)F)n1 — remaining binding (binding; competition with immobilised ligand; 10 µM): 87%
COc1ncccc1-c1cnn2ccc(N3CCN(C(=O)OC(C)C)CC3)nc12 — remaining binding (binding; competition with immobilised ligand; 1 µM): 86%
C#Cc1n[nH]c2c(-c3cn(C(C)c4ccccn4)c(=O)[nH]c3=O)cc(F)cc12 (stereo not drawn) — inhibition (enzyme activity; inhibitor; 1 µM): -4.6%
O=c1[nH]c2ccccc2n1C1CCN(Cc2ccc(-c3[nH]c4cc5ncnc5cc4nc3-c3ccccc3)cc2)CC1 — remaining signal (cell-free assay; 0.5 µM): 96.8%
N#CC1(c2ccccn2)CCN(Cc2cc(C(=O)O)c(=O)n3ccccc23)CC1 — remaining binding (cell-free assay; competition with immobilised ligand; 1 µM): 100%
C#Cc1n[nH]c2c(-c3cn([C@@H](C)c4ccccc4)c(=O)[nH]c3=O)cc(F)cc12 — inhibition (enzyme activity; inhibitor; 0.1 µM): 0.5%
